These results are taken from PubChem BioAssay AID651654 (Broad Institute, 2012).

Values joined by “and” are separate entries in the source; they are usually repeats but may differ in a detail not shown here. Equal values may be shown once. Out of some 360,000 compounds screened, about 740 (0.21%) were called active.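 Rule for the calls: active = mean lysis activity across replicates of at least 80%, whatever share of replicates individually reach that level; inactive = mean lysis activity below 80%.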 Shown is part of a subset that was picked to be rich in actives. The source holds several records for some structures; these can differ, active in one and inactive in another.

The nature of this test: fungicidal lysis via adenylate kinase leakage – AK release luminescence, single concentration, primary screen (AID 651654). The settings on record: C. neoformans lysis, 4 h, at 15 µM, stronger effect = higher value. The method in brief: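 Schedule: static 4 h at 37 °C with compound, 1 h detection; system: C. neoformans cells; benchmarks: Clomiphene as positive control; buffer or medium: fresh YPD medium; measure: luminescence rise reflecting yeast cell lysis; measured by: luminescent adenylate kinase detection reagent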
Turning to `C[C@H]1CN([C@@H](C)CO)C(=O)CCCn2nncc2CO[C@H]1CN(C)C(=O)Oc1cccc2ccccc12`, the lysis activity was 5.65% (inactive) and 82.4% (active) and -0.095% (inactive).
Turning to `C[C@H]1CN([C@@H](C)CO)C(=O)CCCn2nncc2CO[C@H]1CN(C)C(=O)Oc1ccccc1`, the lysis activity is -2.79% (inactive) and -0.658% (inactive) and 0.85% (inactive).
As for `O=C(Cc1ccccc1)N1CCCCN2[C@H](C1)[C@H](c1ccc(C#CC3(O)CCCC3)cc1)[C@@H]2CO`, the figure is -1.31% (inactive).
Regarding `COc1cccc(C(c2nnnn2-c2ccc3c(c2)OCCO3)N2CCC3(CC2)C(=O)NCN3c2ccccc2)c1OC` (stereo not given), the lysis activity is -24.5% (inactive).
On to `C[C@H](CO)N1C[C@H](C)[C@H](CN(C)C(=O)Oc2ccc3ccccc3c2)OCc2cnnn2CCCC1=O`, for which the lysis activity is -8.92% (inactive).
